Active and inactive are the calls of the source. No cut-off for these calls is given here.
How the values were obtained:
[1] = Dark toxicity against human HaCaT cells assessed as cell survival at 5 uM incubated for 6 hrs measured after 24 hrs by MTT assay; format: cell-based; details: read-out: Survival
In short: (§1)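 Cells (HaCaT and HeLa in DMEM, HEp-2 in RPMI, each with 10% FBS, at 37 °C and 5% CO2) were treated at 60–70% confluence. The compound was added from a 10^-3 M DMSO stock in medium with 1% FBS (final DMSO <0.5%) at 3·10^-6 to 2.5·10^-5 M and kept in the dark (6 h per table footnote, 18 h per methods). After 24 h, MTT at 50 µg/mL for 4 h, read at 542 nm as % of control OD.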

[2] = tested on: HaCaT; experiment: Drug uptake in human HaCaT cells at 1 uM after 6 hrs by fluorescence microscopy; format: ADME, cell-based
In short: (§2)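 Cells on glass coverslips at 60–70% confluence were exposed to 1×10^-6 M compound in medium with 1% FBS (DMSO <0.5%) for 6 h at 37 °C. After two PBS washes they were imaged live under UV excitation (365 nm), with blue excitation (460–490 nm) also used. Untreated cells served as autofluorescence controls.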

[3] = tested on: HeLa; experiment: Drug uptake in human HeLa cells at 1 uM after 6 hrs by fluorescence microscopy; format: ADME, cell-based; in short: as §2
[4] = Drug uptake in endoplasmic reticulum of human Hep2 cells at 1 uM after 6 hrs by ER-tracker dye-based fluorescence microscopy; format: ADME, cell-based; details: hep-2, 6 h
In short: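 Cells grown on glass coverslips were incubated with 1×10^-6 M photosensitizer for 6 h at 37 °C, washed twice in PBS and imaged live by fluorescence microscopy. Organelle probes (ER-Tracker, ex 374/em 430 nm; NBD-Golgi, ex 466/em 536 nm) were applied for 30 min at the supplier's concentrations, and their patterns were compared with the compound signal.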

[5] = Dark toxicity against human HeLa cells assessed as cell survival at 3 uM incubated for 6 hrs measured after 24 hrs by MTT assay; format: cell-based; details: read-out: Survival; in short: as §1
[6] = Dark toxicity against human Hep2 cells assessed as cell survival at 3 uM incubated for 6 hrs measured after 24 hrs by MTT assay; format: cell-based, HEp-2; details: read-out: Survival; in short: as §1
[7] = Dark toxicity against human Hep2 cells assessed as cell survival at 5 uM incubated for 6 hrs measured after 24 hrs by MTT assay; format: cell-based, HEp-2; details: read-out: Survival; in short: as §1
[8] = Dark toxicity against human Hep2 cells assessed as cell survival at 10 uM incubated for 6 hrs measured after 24 hrs by MTT assay; format: cell-based, HEp-2; details: read-out: Survival; in short: as §1
[9] = Phototoxicity against human Hep2 cells incubated for 6 hrs followed by UV irradiation at 0.25 J/cm'2 measured after 24 hrs by MTT assay; format: functional, HEp-2
In short: (§3)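 Cultures at 60–70% confluence were loaded with the photosensitizer for 6 h in medium with 1% FBS and <0.5% DMSO. Medium was then replaced and cells were irradiated with UVA (300–400 nm, 15.9 W/m² at 10 cm), then washed and kept in complete medium for 24 h. Survival was read by MTT (50 µg/mL, 4 h, 542 nm) as % of untreated control OD.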

[10] = tested on: HaCaT; experiment: Phototoxicity against human HaCaT cells assessed as cell lethality at 3 to 250 uM incubated for 6 hrs followed by UV irradiation at 1 J/cm'2 measured after 24 hrs by MTT assay; format: cell-based; in short: as §3
[11] = tested on: HeLa; experiment: Phototoxicity against human HeLa cells assessed as cell lethality at 3 to 250 uM incubated for 6 hrs followed by UV irradiation at 2 J/cm'2 measured after 24 hrs by MTT assay; format: functional; in short: as §3
[12] = tested on: HaCaT; experiment: Induction of cell morphological changes in human HaCaT cells assessed as cytoplasmic retraction at 3 to 5 uM after 24 hrs by Hoechst 33258 staining-based phase contrast microscopy in presence of UVA light
[13] = tested on: HaCaT; experiment: Induction of cell morphological changes in human HaCaT cells assessed as appearance of apoptotic cells with membrane blebbing at 3 to 5 uM after 24 hrs by Hoechst 33258 staining-based phase contrast microscopy in presence of UVA light
[14] = tested on: HeLa; experiment: Induction of cell morphological changes in human HeLa cells assessed as cytoplasmic retraction at 3 to 5 uM after 24 hrs by Hoechst 33258 staining-based phase contrast microscopy in presence of UVA light; format: functional
[15] = tested on: HeLa; experiment: Induction of cell morphological changes in human HeLa cells assessed as cellular stretching at 3 to 5 uM after 24 hrs by Hoechst 33258 staining-based phase contrast microscopy in presence of UVA light; format: functional
[16] = tested on: HaCaT; experiment: Induction of morphological changes in human HaCaT cells assessed as nuclear retraction at LD50 after 24 hrs by Hoechst 33258 staining-based fluorescence microscopy in presence of UVA light; format: cell-based
[17] = tested on: HeLa; experiment: Induction of morphological changes in human HeLa cells assessed as nuclear retraction at LD50 after 24 hrs by Hoechst 33258 staining-based fluorescence microscopy in presence of UVA light; format: functional, cell-based
[18] = tested on: HEp-2; experiment: Induction of apoptotic morphological changes in human Hep2 cells at LD50 after 24 hrs by Hoechst 33258 staining-based fluorescence microscopy in presence of UVA light; format: functional, cell-based
[19] = tested on: HEp-2; experiment: Increase in mitotic nuclei level in human Hep2 cells at LD50 after 24 hrs by Hoechst 33258 staining-based fluorescence microscopy in presence of UVA light; format: functional, cell-based
[20] = tested on: HEp-2; experiment: Induction of apoptosis in human Hep2 cells at LD50 after 24 hrs by acridine orange/ethidium bromide staining-based assay in presence of 0.25 to 0.5 J/cm'2 UVA light; format: functional, cell-based
[21] = tested on: HeLa; experiment: Induction of necrosis in human HeLa cells at LD50 after 24 hrs by acridine orange/ethidium bromide staining-based assay in presence of 0.25 to 0.5 J/cm'2 UVA light; format: functional, cell-based
[22] = tested on: HEp-2; experiment: Phototoxicity against human Hep2 cells assessed as appearance of rounded cells at LD50 after 24 hrs by acridine orange/ethidium bromide staining-based assay in presence of 0.25 to 0.5 J/cm'2 UVA light; format: functional, cell-based
In short: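 Cells (HaCaT, HeLa in DMEM; HEp-2 in RPMI; 10% FBS) at 60–70% confluence were incubated 6 h with 3·10^-6 M photosensitizer (DMSO stock diluted in medium with 1% FBS, final DMSO <0.5%). Medium was replaced and cells were given 0.25 J/cm² UVA (300–400 nm). 24 h later, cells were stained live with 50 µg/ml AO plus 50 µg/ml EtBr in PBS. Within 15 min, 200 cells per condition were scored as living, rounded, apoptotic or necrotic.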

[23] = tested on: HeLa; experiment: Induction of microtubule disruption in human HeLa cells assessed as increase in mitotic index at LD50 after 24 hrs by immunofluorescence assay in presence of UVA light; format: cell-based
[24] = tested on: HeLa; experiment: Induction of microtubule disruption in human HeLa cells assessed as increase in altered metaphase at LD50 after 24 hrs by immunofluorescence assay in presence of UVA light; format: cell-based
[25] = tested on: HEp-2; experiment: Induction of microtubule disruption in human Hep2 cells assessed as increase in altered metaphase at LD50 after 24 hrs by immunofluorescence assay in presence of UVA light; format: cell-based
[26] = tested on: HEp-2; experiment: Induction of cell morphological changes in human Hep2 cells assessed as appearance of rounded cells at 3 to 5 uM after 24 hrs by Hoechst 33258 staining-based phase contrast microscopy in presence of UVA light; format: functional

| SMILES | viability at 6 h, 5 µM [1] | Drug uptake [2] | Drug uptake [3] | Drug uptake [4] | viability at 6 h, 3 µM [5] | viability at 6 h, 3 µM [6] | viability at 6 h, 5 µM [7] | viability at 6 h, 10 µM [8] | LD50 [9] | mortality [10] | mortality [11] | Activity [12] | Activity [13] | Activity [14] | Activity [15] | Activity [16] | Activity [17] | Activity [18] | Activity [19] | Activity [20] | also measured |
| --- | --- | --- | --- | --- | --- | --- | --- | --- | --- | --- | --- | --- | --- | --- | --- | --- | --- | --- | --- | --- | --- |
| COc1cc(C#Cc2ccc(C#Cc3cc(OC)c(C#CCO[C@@H]4O[C@H](CO)[C@@H](O)[C@H](O)[C@H]4O)cc3OC)c(N(C)C)c2)c(OC)cc1C#CCO[C@@H]1O[C@H](CO)[C@@H](O)[C@H](O)[C@H]1O | 91.4% | Active | Active | Active | 96.4% | 97.2% | 96.3% | 85.6% | 3 ×10⁻⁶ M | > 50% | >50% | Toxic | Toxic | Active | Active | Toxic | Active | Active | Active | Active | Activity [21]: Active; Activity [22]: Active; Activity [23]: Active; Activity [24]: Active; Activity [25]: Active; Activity [26]: Active |
| COc1cc(C#Cc2ccc(C#CCO[C@@H]3O[C@H](CO)[C@@H](O)[C@H](O)[C@H]3O)cc2N(C)C)c(OC)cc1C#Cc1ccc(C#CCO[C@@H]2O[C@H](CO)[C@@H](O)[C@H](O)[C@H]2O)cc1N(C)C | 90.9% | Active | Active | Active | 96.6% | 97.7% | 95.7% | 80.1% | 3 ×10⁻⁶ M | > 50% | >50% | Toxic | Toxic | Active | Active | Toxic | Active | Active | Active | Active | Activity [21]: Active; Activity [22]: Active; Activity [23]: Active; Activity [24]: Active; Activity [25]: Active; Activity [26]: Active |
